Test results taken from ChEMBL document CHEMBL4138050, “Discovery of selective cystathionine β-synthase inhibitors by high-throughput screening with a fluorescent thiol probe” (Medchemcomm, 2017).
Calls of active or inactive are those of the source. The calls are words filed in the database; no cut-off is given here.

Assays:
[1] = biological target: T1, Cystathionine beta-synthase (Homo sapiens) (UniProt P35520); assay: Reversible inhibition of full-length GST-fused human CBS using cysteine/homocysteine as substrate assessed as decrease in H2S production at 100 uM preincubated for 1 hr followed by ultrafiltration for 5 times
T1 sequence (whole entry): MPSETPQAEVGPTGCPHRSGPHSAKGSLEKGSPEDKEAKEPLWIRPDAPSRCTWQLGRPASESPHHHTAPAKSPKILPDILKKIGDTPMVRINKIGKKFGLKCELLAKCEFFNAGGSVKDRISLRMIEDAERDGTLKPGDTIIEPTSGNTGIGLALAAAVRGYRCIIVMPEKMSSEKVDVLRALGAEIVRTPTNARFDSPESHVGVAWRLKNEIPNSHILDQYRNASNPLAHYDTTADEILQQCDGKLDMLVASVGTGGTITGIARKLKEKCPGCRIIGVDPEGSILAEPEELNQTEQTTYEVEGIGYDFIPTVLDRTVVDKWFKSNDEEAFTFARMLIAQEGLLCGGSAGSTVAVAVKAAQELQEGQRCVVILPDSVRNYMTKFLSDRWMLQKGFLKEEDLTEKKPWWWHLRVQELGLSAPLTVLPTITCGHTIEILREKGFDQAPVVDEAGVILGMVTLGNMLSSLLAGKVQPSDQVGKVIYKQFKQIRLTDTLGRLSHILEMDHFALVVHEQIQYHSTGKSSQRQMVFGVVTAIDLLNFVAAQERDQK

[2] = biological target: T2, Cystathionine beta-synthase (Homo sapiens, UniProt P35520); assay: Inhibition of full-length GST-fused human CBS using cysteine/homocysteine as substrate assessed as decrease in H2S production preincubated for 3 mins in presence of homocysteine and lead nitrate followed by cysteine addition
T2 sequence (P35520 whole entry): T1 sequence (whole entry)
Method in brief: (§1)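 The H2S-producing activity of the purified human enzyme was measured with cysteine and homocysteine as substrates in 50 mM HEPES, pH 7.4, with 0.4 mM lead nitrate (lead sulfide read-out).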

[3] = organism: Homo sapiens; assay: Selectivity ratio of IC50 for N-terminal His-tagged CSE extracted from human HepG2 cells expressed in Escherichia coli BL21 (DE3) using cysteine as substrate assessed as decrease in H2S production to IC50 for full-length GST-fused human CBS using cysteine/homocysteine as substrate assessed as decrease in H2S production
[4] = system: HT-29; assay: Antiproliferative activity against human HT-29 cells assessed as decrease in cell viability after 24 hrs by CCK8 assay; assay type: functional, cell-based; details: HT-29, 24 h
Method in brief: (§2)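 Viability of HT29 colon cancer cells and of NCM356 normal colon mucosal epithelial cells was measured across a concentration range and expressed relative to the control group. IC50 was taken from the dose–response curve. For HT29, values are means ± SD with n = 6.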

[5] = biological target: T3, Cystathionine gamma-lyase (Homo sapiens, UniProt P32929); assay: Inhibition of N-terminal His-tagged CSE extracted from human HepG2 cells expressed in Escherichia coli BL21 (DE3) using cysteine as substrate assessed as decrease in H2S production preincubated for 3 mins in presence of lead nitrate followed by cysteine addition; method in brief: as §1
T3 sequence (P32929 whole entry): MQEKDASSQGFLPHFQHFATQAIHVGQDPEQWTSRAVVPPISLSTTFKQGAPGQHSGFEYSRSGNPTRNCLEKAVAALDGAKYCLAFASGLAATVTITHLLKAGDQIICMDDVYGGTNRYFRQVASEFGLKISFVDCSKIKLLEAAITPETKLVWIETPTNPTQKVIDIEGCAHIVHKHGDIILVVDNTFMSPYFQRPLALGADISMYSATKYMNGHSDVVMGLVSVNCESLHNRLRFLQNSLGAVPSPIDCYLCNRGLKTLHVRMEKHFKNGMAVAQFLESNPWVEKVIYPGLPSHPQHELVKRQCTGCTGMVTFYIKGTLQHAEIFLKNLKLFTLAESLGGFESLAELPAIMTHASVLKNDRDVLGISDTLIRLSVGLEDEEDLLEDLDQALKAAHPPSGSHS

[6] = Antiproliferative activity against human NCM356 cells assessed as decrease in cell viability after 24 hrs by CCK8 assay; assay type: cell-based; method in brief: as §2
[7] = Selectivity index, ratio of IC50 for human NCM356 cells to IC50 for human HT-29 cells; assay type: toxicity; details: NCM356 cells versus HT-29 cells
[8] = biological target: T3, Cystathionine gamma-lyase; assay: Inhibition of N-terminal His-tagged CSE extracted from human HepG2 cells expressed in Escherichia coli BL21 (DE3) using methylcysteine as substrate measured for 10 mins by CPM probe-based fluorescence assay
Method in brief: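 Methanethiol release by purified human CSE was monitored continuously with 10 mM methylcysteine as substrate in 50 mM HEPES, pH 7.4. Thiol was trapped by the CPM fluorescent probe and read at 460 nm (excitation 400 nm). IC50 was taken from the dose–response curve.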

[9] = biological target: T2, Cystathionine beta-synthase; assay: Inhibition of full-length GST-fused human CBS using methylcysteine as substrate measured for 10 mins by CPM probe-based fluorescence assay
Method in brief: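 Enzyme source: full-length wild-type hCBS, 2 μg per reaction. Substrate: 10 mM methylcysteine. Buffer: 50 mM HEPES, pH 7.4, with 15 μM CPM thiol probe. Read-out: CH3SH release, followed as fluorescence at 460 nm (excitation 400 nm) over 600 s. Screening positive control: 100 μM AOAA. Secondary screen: compounds at 50 μM.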

inhibition [1]	IC50 [2]	Ratio IC50 [3]	IC50 [4]	IC50 [5]	IC50 [8]	IC50 [9]	SMILES	IC50 [6]	selectivity ratio [7]	inhibition [5]
Active	11.5 µM	–	≥ 50 µM	> 400 µM	–	–	O=c1cc(-c2ccc(O)cc2)oc2c(-c3c(O)cc(O)c4c(=O)cc(-c5ccc(O)cc5)oc34)c(O)cc(O)c12 [CUPRESSUFLAVONE]	–	–	–
Active	9.2 µM	–	1.5 µM	> 400 µM	–	–	COc1ccc([C@H]2Oc3cc(O)cc(O)c3C(=O)[C@@H]2[C@H]2C(=O)c3c(O)cc(O)cc3O[C@@H]2c2ccc(O)cc2)cc1 [SIKOKIANIN C]	19 µM	10	–
–	4 µM	–	140 µM	4 µM	570 nM	1000 nM	NOCC(=O)O [CARBOXYMETHOXYLAMINE]	800 µM	–	–
Active	8.1 µM	> 10	–	–	–	–	O=C(CCCCCCCCc1ccccc1)c1c(O)cc(O)cc1O	–	–	–
Active	6.2 µM	–	1.5 to 13.5 µM	> 400 µM	–	–	C[C@@H]1O[C@@H](Oc2c(-c3ccc(O)cc3)oc3cc(O)cc(O)c3c2=O)[C@H](OC(=O)/C=C\c2ccc(O)cc2)[C@H](O)[C@H]1OC(=O)/C=C\c1ccc(O)cc1	–	–	–
Active	5.9 µM	–	–	–	–	–	Oc1ccc(-c2oc3cc(O)cc4c3c2-c2cc(O)cc3c2[C@H](c2cc(O)cc5c2[C@@H]4[C@H](c2ccc(O)cc2)O5)[C@@H](c2ccc(O)cc2)O3)cc1	–	–	Active
Active	8.9 µM	–	7.9 µM	> 400 µM	–	–	COc1ccc(-c2cc(=O)c3c(O)cc(O)c(-c4cc(-c5cc(=O)c6c(O)cc(O)cc6o5)ccc4O)c3o2)cc1 [PODOCARPUSFLAVONE A]	36 µM	5	–
Active	7.4 µM	> 10	–	–	–	–	Oc1cc(O)cc(CCC/C=C\CCCCCCCCCc2cc(O)cc(O)c2)c1	–	–	–

SMILES	inhibition [1]	IC50 [2]	Ratio IC50 [3]	IC50 [4]	IC50 [5]	IC50 [8]	IC50 [9]	IC50 [6]	selectivity ratio [7]	inhibition [5]
Cc1cc(O)c2c(=O)c3c(O)cc(O)c4c5c(O)cc(O)c6c(=O)c7c(O)cc(C)c8c1c2c(c34)c(c78)c65 [HYPERICIN]	Active	3.1 µM	> 10	–	–	–	–	–	–	–
O=c1c(O)c(-c2cc(O)c(O)c(O)c2)oc2cc(O)cc(O)c12 [MYRICETIN]	Active	18.8 µM	–	–	–	–	–	–	–	Active
